From ChEMBL document CHEMBL3091366, “New 5-Aryl-1H-imidazoles display in vitro antitumor activity against apoptosis-resistant cancer models, including melanomas, through mitochondrial targeting” (J Med Chem, 2013)
Calls of active or inactive are those of the source. No cut-off for these calls is given here.

Assays:
SK-MEL-28 [1] = experiment: Effect on oxygen consumption in human SK-MEL-28 cells at 10 uM after 72 hrs by oxygraphic analysis; assay type: functional, cell-based
How it was run: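 SKMEL-28 cells pre-incubated 72 h with 10^-5 M compound or untreated; five million cells per chamber in phenol red-free DMEM (glucose 1 g/L, pyruvate 110 mg/L). ROUTINE respiration recorded by high-resolution respirometry (Clark electrode), 37 °C, continuous stirring from chamber closure; O2 consumption slopes taken as routine respiration.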

SK-MEL-28 [2] = experiment: Induction of ROS production in human SK-MEL-28 cells at 5 uM by DCFH-DA staining-based flow cytometry; assay type: functional, cell-based; details: TDE = time-dependent effect
How it was run: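 SKMEL-28 cells exposed to 5 µM over a time course, washed twice, stained 1 h at 37 °C with 20 µM DCFH-DA in phenol red-free RPMI, washed twice, trypsinized; ROS-driven probe oxidation read as fluorescence by flow cytometry. Run once in quadruplicate; mean ± SEM.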

SK-MEL-28 [3] = experiment: Effect on mitochondrial morphology in human SK-MEL-28 cells at 5 uM after 24 hrs by MitoTracker Green FM-based fluorescence microscopic analysis; assay type: functional, cell-based
How it was run: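 SKMEL-28 cells seeded on glass coverslips 48 h before treatment at 5 µM (3 to 48 h); two washes, mitochondria stained with 100 nM MitoTracker Green FM in phenol red-free RPMI for 30 min, rinsed twice, viewed by fluorescence microscopy. Three coverslips per condition.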

MDA-MB-468 = experiment: Cytotoxicity against human MDA-MB-468 cells assessed as residual growth at 10 uM; assay type: functional
BT-549 = experiment: Cytotoxicity against human BT549 cells assessed as residual growth at 10 uM; assay type: functional
[4] = Cytotoxicity against human Hs578T cells assessed as residual growth at 10 uM; assay type: functional, Hs-578T
MDA-MB-231 = experiment: Cytotoxicity against human MDA-MB-231 cells assessed as residual growth at 10 uM; assay type: functional
MCF7 = experiment: Cytotoxicity against human MCF7 cells assessed as residual growth at 10 uM; assay type: functional
DU-145 = experiment: Cytotoxicity against human DU145 cells assessed as residual growth at 10 uM; assay type: functional
[5] = Cytotoxicity against human UO31 cells assessed as residual growth at 10 uM; assay type: functional, UO-31
TK-10 = experiment: Cytotoxicity against human TK10 cells assessed as residual growth at 10 uM; assay type: functional
RXF 393 = experiment: Cytotoxicity against human RXF393 cells assessed as residual growth at 10 uM; assay type: functional
CAKI-1 = experiment: Cytotoxicity against human Caki1 cells assessed as residual growth at 10 uM; assay type: functional
A498 = experiment: Cytotoxicity against human A498 cells assessed as residual growth at 10 uM; assay type: functional
786-0 = experiment: Cytotoxicity against human 786-0 cells assessed as residual growth at 10 uM; assay type: functional
SK-OV-3 = experiment: Cytotoxicity against human SKOV3 cells assessed as residual growth at 10 uM; assay type: functional
[6] = Cytotoxicity against human NCI-ADR-RES cells assessed as residual growth at 10 uM; assay type: functional
[7] = Cytotoxicity against human OVCAR5 cells assessed as residual growth at 10 uM; assay type: functional, OVCAR-5
[8] = Cytotoxicity against human OVCAR4 cells assessed as residual growth at 10 uM; assay type: functional, OVCAR-4
OVCAR-3 = experiment: Cytotoxicity against human OVCAR3 cells assessed as residual growth at 10 uM; assay type: functional
U-251 = experiment: Cytotoxicity against human U251 cells assessed as residual growth at 10 uM; assay type: functional
SNB-75 = experiment: Cytotoxicity against human SNB75 cells assessed as residual growth at 10 uM; assay type: functional
SF-539 = experiment: Cytotoxicity against human SF539 cells assessed as residual growth at 10 uM; assay type: functional
SF-295 = experiment: Cytotoxicity against human SF295 cells assessed as residual growth at 10 uM; assay type: functional
SW-620 = experiment: Cytotoxicity against human SW620 cells assessed as residual growth at 10 uM; assay type: functional
HT-29 = experiment: Cytotoxicity against human HT-29 cells assessed as residual growth at 10 uM; assay type: functional
NCI-H522 = experiment: Cytotoxicity against human NCI-H522 cells assessed as residual growth at 10 uM; assay type: functional
HOP-62 = experiment: Cytotoxicity against human HOP62 cells assessed as residual growth at 10 uM; assay type: functional
[9] = Cytotoxicity against human EKVX cells assessed as residual growth at 10 uM; assay type: functional
SR = experiment: Cytotoxicity against human SR cells assessed as residual growth at 10 uM; assay type: functional
RPMI-8226 = experiment: Cytotoxicity against human RPMI8226 cells assessed as residual growth at 10 uM; assay type: functional
K562 = experiment: Cytotoxicity against human K562 cells assessed as residual growth at 10 uM; assay type: functional
HL-60(TB) = experiment: Cytotoxicity against human HL-60(TB) cells assessed as residual growth at 10 uM; assay type: functional
CCRF-CEM = experiment: Cytotoxicity against human CCRF-CEM cells assessed as residual growth at 10 uM; assay type: functional
SK-MEL-28 [10] = experiment: Cell cycle arrest in apoptotic-resistant human SK-MEL-28 cells at 5 uM after 24 to 72 hrs by double propidium iodide staining-based flow cytometry; assay type: functional
How it was run: (§1)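 SK-MEL-28 cells exposed to 5 µM for 24, 48 and 72 h. Cell cycle was read by flow cytometry with propidium iodide plus TUNEL double staining (APO-Direct kit), in quadruplicate. Videomicroscopy photographed each field every 4 min over 72 h. Global growth is cells at a time point divided by cells at time 0; the treated/control ratio gives GGR. Cell death was judged from morphology. Run twice, in triplicate and in quadruplicate.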

SK-MEL-28 [11] = experiment: Cytostatic activity against apoptotic-resistant human SK-MEL-28 cells assessed as growth inhibition at 5 uM after 48 to 72 hrs by quantitative videomicroscopy; assay type: functional; details: read-out: GI; how it was run: as §1
NHDF = experiment: Cytotoxicity against human NHDF cells assessed as growth inhibition after 72 hrs by MTT-based colorimetric assay; assay type: cell-based
How it was run: (§2)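 MTT colorimetric assay, 72 h exposure to the fumarate salt. Read-out is reduction of MTT to formazan by living cells. IC50 is the concentration that reduces the whole cell population by 50%. Six replicates per condition. Where compounds were not tested on every line, apoptosis-sensitive lines were PC3, MCF-7, LoVo and B16F10, and apoptosis-resistant lines were U373, T98G, A549 and SK-MEL-28.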

PC-3 = experiment: Cytotoxicity against apoptotic-sensitive human PC3 cells assessed as growth inhibition after 72 hrs by MTT-based colorimetric assay; assay type: functional, cell-based; details: Homo sapiens, PC-3, 72 h; how it was run: as §2
LoVo = experiment: Cytotoxicity against apoptotic-sensitive human LoVo cells assessed as growth inhibition after 72 hrs by MTT-based colorimetric assay; assay type: functional, cell-based; details: Homo sapiens, LoVo, 72 h; how it was run: as §2
A549 = experiment: Cytotoxicity against apoptotic-resistant human A549 cells assessed as growth inhibition after 72 hrs by MTT-based colorimetric assay; assay type: functional, cell-based; details: Homo sapiens, A549, 72 h; how it was run: as §2
T98G = experiment: Cytotoxicity against apoptotic-resistant human T98G cells assessed as growth inhibition after 72 hrs by MTT-based colorimetric assay; assay type: functional, cell-based; details: Homo sapiens, T98G, 72 h; how it was run: as §2
[12] = Cytotoxicity against apoptotic-resistant human U373 cells assessed as growth inhibition after 72 hrs by MTT-based colorimetric assay; assay type: functional, cell-based, U-373MG ATCC; details: Homo sapiens, U373 MG, 72 h; how it was run: as §2

## C=CCCCCOc1ccccc1-c1cnc(OCCCCC=C)n1C
SK-MEL-28 [1]
  Activity: Active
SK-MEL-28 [2]
  Activity: tde
SK-MEL-28 [3]
  Activity: inactive
MDA-MB-468
  Activity: 25.48%
BT-549
  Activity: 96.77%
[4]
  Activity: 66.38%
MDA-MB-231
  Activity: 66.46%
MCF7
  Activity: 42.18%
DU-145
  Activity: 92.64%
[5]
  Activity: 69.27%
TK-10
  Activity: 74.98%
RXF 393
  Activity: 90.54%
CAKI-1
  Activity: 54.94%
A498
  Activity: 51.15%
786-0
  Activity: 106.84%
SK-OV-3
  Activity: 74.99%
[6]
  Activity: 30.38%
[7]
  Activity: 95.17%
[8]
  Activity: 97.91%
OVCAR-3
  Activity: 51.28%
U-251
  Activity: 68.59%
SNB-75
  Activity: 81.88%
SF-539
  Activity: 81.04%
SF-295
  Activity: 70.07%
SW-620
  Activity: 30.82%
HT-29
  Activity: 18.11%
NCI-H522
  Activity: 12.63%
HOP-62
  Activity: 77.15%
[9]
  Activity: 85.23%
SR
  Activity: 30.69%
RPMI-8226
  Activity: 80.75%
K562
  Activity: 30.53%
HL-60(TB)
  Activity: 66.52%
CCRF-CEM
  Activity: 80.85%
SK-MEL-28 [10]
  Activity: inactive
SK-MEL-28 [11]
  inhibition of growth at 5 µM: 50%
NHDF
  IC50: 36 µM
PC-3
  IC50: 9 µM
LoVo
  IC50: 5 µM
A549
  IC50: 7 µM
T98G
  IC50: 4 µM
[12]
  IC50: 7 µM
